Rows were chosen to be rich in hits. Some 1.6% of all compounds tested hit in one or more screens of this group.
proCasp7 act: counter-screen for procaspase-3 activators: activators of human procaspase-7; activation, % at 8.5 µM; P55210; recombinant procaspase-7, Ac-DEVD-pNA absorbance 405 nm; D23A/D198A/D206A triple mutant, cannot self-cleave; scale: DMSO 0, 5 µM enzyme 100; 0.093% of 330,000 active;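 active = percent activation above the screen-wide mean plus 3 SD, cut at about 25% in these data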
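Test system: Procaspase-7 triple mutant (PC-7 D3A). Also added: Ac-DEVD-pNA substrate, 400 µM as added. Schedule: 1 h enzyme–compound preincubation and 2 h substrate reaction, both 25 °C. Signal: p-Nitroaniline absorbance at 405 nm, read at 0 and 120 min. Control set: low DMSO alone, high DMSO plus 5 µM PC-7.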
KLK7 zymogen act: activates the human kallikrein-7 zymogen; 0.9% of 370,000 active; activation, % at 7 µM; purified proKLK7, EDANS-DABCYL substrate fluorescence; 100% is mature enzyme control, 0% vehicle; P49862;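 active = activation above the mean of all tested compounds plus 3 SD, computed per campaign excluding outliers beyond control limits, cut at about 13% in these data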
Neddylation inh: inhibitors of human cullin neddylation | AID 651699 | calls only at 25 µM | TR-FRET cullin neddylation, biochemical | 0.58% of 360,000 active; in the data active = inhibition above about 36%
proCasp3 act: activators of human procaspase-3; AID 463141; 0.11% of 330,000 active; recombinant procaspase-3 D3A, Ac-DEVD-pNA absorbance 405 nm; P42574; activation, % at 8.5 µM;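 active = activation above the mean of all tested compounds plus 3 SD, cut at about 21% in these data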;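 note: 0% = DMSO alone and 100% = DMSO wells spiked with extra 5 µM PC-3 D3A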
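material = Procaspase-3 D3A mutant | probe or stimulus = Ac-DEVD-pNA | compound = single dose, 8.5 µM nominal compound, 0.8% DMSO | timing = 1 h preincubation, 2 h reaction | measured by = 405 nm absorbance of p-nitroaniline, reads at 0 and 120 min | benchmarks = DMSO-only low control, 5 µM PC-3 D3A high control | repeats = singlicate, each compound tested once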
KLK7 act conf: confirmation of human kallikrein-7 zymogen activators | shares compounds with KLK7 zymogen act | purified proKLK7, EDANS-DABCYL substrate fluorescence; scaled: vehicle 0, mature enzyme 100 | activation, % at 7 µM | 68% of 3,200 active | AID 686949;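 active = activation, as change over the incubation, above the mean of all tested compounds plus 3 SD, cut at about 13% in these data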
EDANS interfere: counter-screen for kallikrein-7 activators: EDANS-DABCYL optical interference | activation, % at 7 µM | 80% of 3,200 active | EDANS-DABCYL substrate fluorescence interference, no enzyme, 4 h; solvent 0%, active enzyme control 100% | shares compounds with KLK7 zymogen act;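 active = activation above the all-compound mean plus 3 SD, ignoring values outside control-based bounds, cut at about 4.8% in these data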;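 note: value is the 4 h activation minus the activation read at time zero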
EDANS interf: counter-screen for kallikrein-7 activators: EDANS-DABCYL interference, dose response; shares compounds with KLK7 zymogen act; EDANS-DABCYL peptide fluorescence interference, no enzyme; EC50, µM; 20% of 250 active;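 active = compounds that raise the fluorescence signal in this interference counterscreen, with EC50 at or below 10 µM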;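 note: intact quenched peptide substrate alone read at 355 nm excitation and 520 nm emission; signal is fluorescence gain from T0 to T4 after four hours at room temperature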
An asterisk follows results filed as active; i = inactive; . = not tested or not shown.

SMILES	proCasp7 act	KLK7 zymogen act	Neddylation inh	proCasp3 act	KLK7 act conf	EDANS interfere	others
CCN(CC(=O)NCc1cccs1)C(=O)/C=C/c1cc(OC)ccc1OC	9.7	66.9*	.	11.0	71.5*	70.8*
Cc1cc(=O)oc2cc(NC(=S)NCc3ccccn3)ccc12	1.0	58.2*	i	7.7	37.7*	46.1*
CCOC(=O)/C(=C(/C)N)C1CC(=O)NC1=O (stereo not given)	.	33.3*	i	.	37.3*	37.5*
COc1cc2[nH]c(Cl)c([N+](=O)[O-])c2cc1OC	-12.5	57.6*	i	-15.2	7.3	5.9*
C[C@H](NC(=O)C1CCN(C(=O)[C@H](Cc2ccccc2)NC(=O)OC(C)(C)C)CC1)C(=O)O	-3.4	-0.4	i	6.7	.	.
O=C(NCc1ccccc1)C(c1ccncc1)N(C(=O)c1csnn1)c1cccc(F)c1 (stereo not given)	1.7	-0.1	i	-9.8	.	.
CCNC(=S)NNC(=O)c1cccs1	8.6	5.9	i	1.2	.	.
c1cc2c3c(cccc3c1)C(N1CCOCC1)=N2	-5.5	44.3*	i	-7.4	47.4*	46.0*
CSCCNC(=O)C1(C)CCN1C(=O)CCc1ccccc1 (stereo not given)	.	16.1*	i	.	0.1	-0.1
Nc1nc2ccc(Cl)cc2cc1C(=O)NCc1ccc(Oc2ccccc2)cc1	.	.	i	.	.	.
CCc1c(C)c2ccc(OCC(=O)OC)cc2oc1=O	5.0	20.5*	.	-2.8	21.6*	21.4*
CC/C(C)=N/N1C(=O)c2ccccc2NC1(C)CC (stereo not given)	5.2	19.0*	.	-8.5	44.6*	38.7*
COc1ccccc1N1CCN(C(=O)c2cc3c(C)nn(-c4ccccc4)c3s2)CC1	.	0.4	.	.	.	.
CN(C)c1ccc2c3c(ccc(N(C)C)c13)C(=O)OC2	-7.2	0.7	i	4.5	.	.
Cc1c(C(=O)NCC(c2ccco2)N(C)C)oc2c(Cl)cccc12 (stereo not given)	7.1	-0.3	i	-10.6	.	.
O=S(=O)(c1cccs1)N1CN(Cc2ccc(F)cc2)c2nc3ccccc3nc21	6.4	1.9	i	-4.6	.	.
O=C(NCc1ccco1)c1nc2nc(-c3cccs3)cc(C(F)(F)F)n2n1	-18.6	56.3*	.	-6.7	61.0*	68.4*
O=C(CCc1ccccc1)N[C@H]1[C@@H](OC(=O)c2cnccn2)CCC[C@]12C(=O)N(Cc1ccccc1)c1ccccc12	.	0.1	.	.	.	.
Nc1cc(Nc2ccccc2)c2nonc2c1[N+](=O)[O-]	-19.3	13.5*	i	-11.4	-1.5	-0.1
COC(=O)C(C)Oc1ccc2cc(-c3ccccc3)c(=O)oc2c1 (stereo not given)	5.4	16.1*	.	-41.9	64.5*	44.4*	EDANS interf=>69.5
COCCN(CCOC)Cc1c(O)ccc2c3c(c(=O)oc12)CCC3	19.3	61.2*	.	9.6	70.0*	74.0*
CCOC(=O)[C@@]12CN(C(=O)OC(C)(C)C)CC=C1N(Cc1ccc(OC)cc1)C(=O)[C@H]2CC(=O)N1CCSCC1	.	0.4	.	.	.	.
CC(C)c1ccc2nc(SCC(=O)NCC3CCCO3)c(C#N)cc2c1 (stereo not given)	3.5	-0.7	i	12.2	.	.
CC(=O)NN1C(=O)c2ccccc2NC1c1cccc([N+](=O)[O-])c1 (stereo not given)	8.6	0.4	i	2.2	.	.
COCCn1c(=NC(=O)C2COc3ccccc3O2)sc2cc(S(N)(=O)=O)ccc21 (stereo not given)	-5.5	-0.1	i	1.5	.	.
COc1cccc2sc3cc(NCc4ccc5c(c4)OCO5)ccc3c(=O)c12	-1.3	41.7*	i	-4.1	47.1*	45.5*
Cc1ccc([N+](=O)[O-])cc1N/C=C1\CCCCC1=O	-20.5	0.2	i	-22.3	.	.
COC(=O)[C@]12C[C@H](CC(=O)NCc3ccc(C)o3)C(=O)N(Cc3ccc4c(c3)OCO4)C1=C[C@H](COCc1ccccc1)O[C@@H]2C	.	0.4	.	.	.	.

Screening results: PubChem, several laboratories
